IC50 and inhibition data for 14 compounds are collected here from ChEMBL document CHEMBL1817567, “Design of benzimidazole- and benzoxazole-2-thione derivatives as inhibitors of bacterial hyaluronan lyase” (Eur J Med Chem, 2011).

The term IC50 denotes the concentration that gives 50% inhibition. A low value points to greater potency in that assay.

Experiment [1] can be described thus: Inhibition of Streptococcus agalactiae 4755 hyaluronidase at pH 7.4 after 3 hrs by turbidimetric analysis. An outline of the steps:
(§1)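 Same turbidimetric hyaluronan-lyase assay at pH 7.4 (citrate–phosphate/NaCl): SagHyal4755 2.9 ng, hyaluronan (2 mg/ml stock), BSA, 3.8% DMSO final, 3 h at 37 °C. CTAB (2.5%, in 0.5 M NaOH) precipitation, 20 min at 25 °C, A600. Activity scaled between no-inhibitor and no-enzyme samples.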

The target in experiment [2] is T1, Hyaluronidase (Bos taurus) (UniProt Q8SQG8+Q5E985). Kind of experiment: Inhibition of bovine testes hyaluronidase at 200 uM after 30 mins at pH 5 by turbidimetric analysis. Type of experiment: protein assay.
Experiment [3] deals with T1, Hyaluronidase (Bos taurus). As to the kind of experiment: Inhibition of bovine testes hyaluronidase at 380 uM after 30 mins at pH 5 by turbidimetric analysis. The class given is protein assay.
The target in experiment [4] is T1, Hyaluronidase (Bos taurus). Kind of experiment: Inhibition of bovine testes hyaluronidase at 49 uM after 30 mins at pH 5 by turbidimetric analysis. Type of experiment: protein assay.
Experiment [5] concerns the target T1, Hyaluronidase (Bos taurus). Kind of experiment: Inhibition of bovine testes hyaluronidase at 4200 uM after 30 mins at pH 5 by turbidimetric analysis. The class given is protein assay.
Experiment [6] has as its target T1, Hyaluronidase (Bos taurus). As to the kind of experiment: Inhibition of bovine testes hyaluronidase at 460 uM after 30 mins at pH 5 by turbidimetric analysis. Type of experiment: protein assay.
Experiment [7] addresses T1, Hyaluronidase (Bos taurus). Kind of experiment: Inhibition of bovine testes hyaluronidase at 180 uM after 30 mins at pH 5 by turbidimetric analysis. The class given is protein assay.
The target of experiment [8] is T1, Hyaluronidase (Bos taurus). Kind of experiment: Inhibition of bovine testes hyaluronidase at 190 uM after 30 mins at pH 5 by turbidimetric analysis. Type of experiment: protein assay.
Experiment [9] has as its target T1, Hyaluronidase (Bos taurus). As to the kind of experiment: Inhibition of bovine testes hyaluronidase at 170 uM after 30 mins at pH 5 by turbidimetric analysis. The class given is protein assay.
Experiment [10] has as its target T1, Hyaluronidase (Bos taurus). As to the kind of experiment: Inhibition of bovine testes hyaluronidase at 100 uM after 30 mins at pH 5 by turbidimetric analysis. Type of experiment: protein assay.
The target of experiment [11] is T1, Hyaluronidase (Bos taurus). As to the kind of experiment: Inhibition of bovine testes hyaluronidase at 400 uM after 30 mins at pH 5 by turbidimetric analysis. The class given is protein assay.
The target of experiment [12] is T1, Hyaluronidase (Bos taurus). As to the kind of experiment: Inhibition of bovine testes hyaluronidase at 3800 uM after 30 mins at pH 5 by turbidimetric analysis. The class given is protein assay.
The target of experiment [13] is T1, Hyaluronidase (Bos taurus). As to the kind of experiment: Inhibition of bovine testes hyaluronidase at 130 uM after 30 mins at pH 5 by turbidimetric analysis. The class given is protein assay.
Experiment [14] addresses T1, Hyaluronidase (Bos taurus). Kind of experiment: Inhibition of bovine testes hyaluronidase at 63 uM after 30 mins at pH 5 by turbidimetric analysis. The class given is protein assay.
Experiment [15] deals with T1, Hyaluronidase (Bos taurus). As to the kind of experiment: Inhibition of bovine testes hyaluronidase at 80 uM after 30 mins at pH 5 by turbidimetric analysis. Type of experiment: protein assay.
In experiment [16] the target is T1, Hyaluronidase (Bos taurus). Kind of experiment: Inhibition of bovine testes hyaluronidase at 2000 uM after 30 mins at pH 5 by turbidimetric analysis. The class given is protein assay.
Experiment [17] deals with T1, Hyaluronidase (Bos taurus). As to the kind of experiment: Inhibition of bovine testes hyaluronidase at 150 uM after 30 mins at pH 5 by turbidimetric analysis. Type of experiment: protein assay.
The nature of experiment [18]: Inhibition of Streptococcus agalactiae 4755 hyaluronidase at pH 5.0 after 30 mins by turbidimetric analysis. In short, it runs like this: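 SagHyal4755 (2.9 ng) with BSA and hyaluronan (2 mg/ml stock) in citrate–phosphate/NaCl buffer pH 5.0, 3.8% DMSO final, 30 min at 37 °C. Stopped by alkaline 2.5% CTAB, then 20 min at 25 °C. Residual-substrate turbidity read at 600 nm; no-inhibitor sample = 100%, no-enzyme sample = 0% activity. Enzyme-free compound controls were run.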

Experiment [19] in a line: Inhibition of Streptococcus agalactiae 4755 hyaluronidase at pH 7.4. An outline of the steps: as §1

The structures appear in SMILES notation. Activity calls are given as the source filed them. The rule behind the calls is not given here.

Regarding `O=C(CCc1ccccc1)n1c(=S)oc2ccccc21`, the half-inhibitory concentration (IC50) in experiment [1] was determined as 24 µM; in [18] it was 15 µM. For the same compound, the inhibition result in experiment [2], in experiment [3], in [4], in experiment [5], in experiment [6] and in experiment [7] was “inactive” in each case. Besides, the inhibition result in experiment [8], in experiment [9], in [10], in experiment [11], in experiment [12] and in [13] was “inactive” in each case. Moreover, the inhibition result in experiment [14], in [15], in experiment [16] and in [17] was “inactive” in each case.
In experiment [19], `CCCCCCCn1c(-c2ccc(O)cc2)c(C)c2cc(O)ccc21` came in with an IC50 of 12 µM.
With `O=C1O[C@H]([C@@H](O)CO)C(O)=C1O` [ASCORBIC ACID], the inhibition entry in [2], in experiment [3], in [4], in experiment [5], in experiment [6] and in [7] was “inactive” in each case. The inhibition entry in experiment [8], in [9], in experiment [10], in experiment [11], in experiment [12] and in experiment [13] was “inactive” throughout. Moreover, the inhibition entry in [14], in experiment [15], in [16] and in [17] was “inactive” throughout. In addition, it took 6100 µM to reach half-maximal inhibition in experiment [18] (IC50).
Consider `CC(=O)n1c(=S)n(C(C)=O)c2ccccc21`, for which the results for the IC50 in experiment [1], in experiment [19] and in [18] were 5 µM, 5 µM and 160 µM, respectively. The inhibition result in [2], in [3], in experiment [4], in experiment [5], in [6] and in [7] was “inactive” in each case. For the same compound, the inhibition result in [8], in [9], in experiment [10], in experiment [11], in [12] and in [13] was “inactive” throughout. Further, the inhibition result in experiment [14], in experiment [15], in [16] and in [17] was “inactive” in each case.
Regarding `O=C(CCC1CCCCC1)n1c(=S)oc2ccccc21`, the IC50 in [1] turned out to be 20 µM; in experiment [18], 227 µM. The inhibition result in [2], in [3], in [4], in [5], in [6] and in experiment [7] was “inactive” each time. Besides, the inhibition entry in experiment [8], in [9], in [10], in [11], in [12] and in experiment [13] was “inactive” throughout. In addition, the inhibition entry in experiment [14], in experiment [15], in experiment [16] and in experiment [17] was “inactive” each time.
`O=C(COc1ccccc1)n1c(=S)oc2ccccc21`: the IC50 in [1] amounted to 62 µM; in [18], 213 µM. In addition, the inhibition result in experiment [2], in [3], in experiment [4], in experiment [5], in [6] and in experiment [7] was “inactive” each time. The inhibition result in experiment [8], in experiment [9], in experiment [10], in [11], in [12] and in experiment [13] was “inactive” throughout. Moreover, the inhibition entry in [14], in experiment [15], in experiment [16] and in experiment [17] was “inactive” each time.
As for `O=C(Cc1ccccc1)n1c(=S)oc2ccccc21`, the IC50 amounted to 69 µM in experiment [1] and 260 µM in experiment [18]. The inhibition entry in [2], in experiment [3], in experiment [4], in experiment [5], in [6] and in experiment [7] was “inactive” each time. The inhibition entry in [8], in experiment [9], in experiment [10], in [11], in [12] and in experiment [13] was “inactive” throughout. Further, the inhibition result in [14], in experiment [15], in experiment [16] and in experiment [17] was “inactive” in each case.
The compound `CCCCCn1c(-c2ccc(O)cc2)c(C)c2cc(O)ccc21` yielded an IC50 in [19] of 36 µM.
Same read-out and setting: under `CCCn1c(-c2ccc(O)cc2)c(C)c2cc(O)ccc21` stands 160 µM.
For `CCC(=O)n1c(=S)oc2ccccc21`, the IC50 was 48 µM in experiment [1] and 128 µM in experiment [18]. Moreover, the inhibition entry in experiment [2], in experiment [3], in experiment [4], in experiment [5], in [6] and in [7] was “inactive” in each case. Also, the inhibition result in experiment [8], in experiment [9], in experiment [10], in [11], in experiment [12] and in experiment [13] was “inactive” in each case. The inhibition entry in experiment [14], in [15], in [16] and in [17] was “inactive” each time.
As for `Sc1nc2ccccc2[nH]1` [2-MERCAPTOBENZIMIDAZOLE], the IC50 in experiment [1] stood at 1860 µM; in experiment [18], 1150 µM. Moreover, the inhibition entry in [2], in experiment [3], in experiment [4], in experiment [5], in experiment [6] and in experiment [7] was “inactive” each time. Also, the inhibition result in experiment [8], in experiment [9], in experiment [10], in [11], in experiment [12] and in experiment [13] was “inactive” each time. In addition, the inhibition result in [14], in [15], in experiment [16] and in [17] was “inactive” throughout.
On to `CC(=O)n1c(=S)oc2ccccc21`, for which the IC50 in experiment [1] is 42 µM; in experiment [18] it was 125 µM. Further, the inhibition entry in [2], in [3], in experiment [4], in experiment [5], in experiment [6] and in experiment [7] was “inactive” each time. The inhibition entry in experiment [8], in [9], in [10], in [11], in [12] and in experiment [13] was “inactive” in each case. Moreover, the inhibition result in experiment [14], in experiment [15], in experiment [16] and in [17] was “inactive” each time.
For the compound `Cc1c(-c2ccc(O)cc2)[nH]c2ccc(O)cc12`, the IC50 in experiment [19] worked out at 280 µM.
Still for that read-out and setting: under `Cc1c(-c2ccc(O)cc2)n(C)c2ccc(O)cc12` stands 220 µM.
